Measured values published in ChEMBL document CHEMBL2086298, “Synthesis and biological evaluation of fatty acyl ester derivatives of (-)-2',3'-dideoxy-3'-thiacytidine” (J Med Chem, 2012).

What was measured:
[1] = system: Human immunodeficiency virus; experiment: Antiviral activity against HIV infected in human CEM-SS cells; assay type: functional, organism-based; conditions: Human immunodeficiency virus 1, CEM-SS
[2] = system: Human immunodeficiency virus 1; experiment: Antiviral activity against HIV1 BaL assessed as inhibition of infection in HeLa P4/R5 cells expressing CD4 receptor and beta-gal incubated for 2 hrs followed by compound-wash out measured after 46 hrs by single round infection MAGI assay; assay type: functional, organism-based; conditions: Human immunodeficiency virus 1, BaL
In short: (§1)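 P4R5 MAGI cells (CD4 and coreceptor expressing) were seeded at 1.2 × 10⁴ cells/well about 18 h before infection. They were exposed for 2 h at 37 °C to cell-free HIV-1 with or without compound, then washed and cultured 46 h more. Infection was read by β-galactosidase reporter chemiluminescence as a percentage of untreated infection. EC₅₀ came from regression, with triplicate wells per concentration.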

HeLa = experiment: Cytotoxicity against human HeLa P4/R5 cells incubated for 2 hrs followed by compound-wash out measured after 46 hrs by MTT assay
[3] = system: Human immunodeficiency virus 1; experiment: Antiviral activity against HIV1 3B assessed as inhibition of infection in HeLa P4/R5 cells expressing CD4 receptor and beta-gal incubated for 2 hrs followed by compound-wash out measured after 46 hrs by single round infection MAGI assay; assay type: functional, organism-based; conditions: Human immunodeficiency virus 1, 3B; in short: as §1
[4] = system: Human immunodeficiency virus 1; experiment: Ratio of lamivudine EC50 to compound EC50 for HIV1 by cell-based assay; assay type: functional
[5] = system: Human immunodeficiency virus 1; experiment: Antiviral activity against multidrug-resistant HIV1 4755-5 clade B clinical isolate infected in PHA-stimulated human PBMC assessed as inhibition of viral replication incubated for 6 hrs followed by compound-wash out measured after 6 days by liquid scintillation counting; assay type: functional, organism-based; conditions: Human immunodeficiency virus 1, 4755-5 clade B
CCRF-CEM [6] = experiment: Cellular uptake in human CCRF-CEM cells at 50 uM after 1 hr by HPLC analysis; assay type: ADME, cell-based
In short: (§2)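 CCRF-CEM cells were grown in serum-free RPMI to ~70–80% confluency (1 × 10⁶ cells/mL), then given medium containing 50 μM compound at 37 °C for 1–72 h. Pellets were washed in ice-cold PBS and extracted with methanol/chloroform/isopropanol (4:3:1), then filtered. Parent ester and products were tracked by analytical HPLC at 265 nm using a water/acetonitrile (0.1% TFA) gradient.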

CCRF-CEM [7] = experiment: Drug metabolism in human CCRF-CEM cells assessed as compound hydrolysis at 50 uM after 1 hr by HPLC analysis; assay type: ADME, cell-based; in short: as §2
[8] = system: Human immunodeficiency virus 1; experiment: Antiviral activity against NNTRI-resistant HIV1 A-17 clade B clinical isolate infected in PHA-stimulated human PBMC assessed as inhibition of viral replication incubated for 6 hrs followed by compound-wash out measured after 6 days by liquid scintillation counting; assay type: functional, organism-based; conditions: Human immunodeficiency virus 1, A-17 clade B
[9] = system: Human immunodeficiency virus 1; experiment: Antiviral activity against NRTI-resistant HIV1 71361-1 clade B clinical isolate infected in PHA-stimulated human PBMC assessed as inhibition of viral replication incubated for 6 hrs followed by compound-wash out measured after 6 days by liquid scintillation counting; assay type: functional, organism-based; conditions: Human immunodeficiency virus 1, 71361-1 clade B
[10] = system: Human immunodeficiency virus 1; experiment: Antiviral activity against HIV1 94US3393IN clade B clinical isolate infected in PHA-stimulated human PBMC assessed as inhibition of viral replication incubated for 6 hrs followed by compound-wash out measured after 6 days by liquid scintillation counting; assay type: functional, organism-based; conditions: Human immunodeficiency virus 1, 94US3393IN clade B
[11] = Cytotoxicity against PHA-stimulated human PBMC incubated for 6 hrs followed by compound-wash out measured after 6 days; assay type: cell-based
In short: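 PHA-P-stimulated PBMCs pooled from at least two normal donors were exposed to compound dilutions for 6 h. Cells were then washed by medium replacement and centrifugation (~200g, 10 min) and cultured 6 days or until peak RT activity. Cytotoxicity was monitored by MTS on the same plates used for antiviral testing, alongside drug-plus-medium control wells without cells.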

[12] = system: Human immunodeficiency virus 1; experiment: Antiviral activity against HIV1 98USMSC5016 clade C clinical isolate infected in PHA-stimulated human PBMC assessed as inhibition of viral replication incubated for 6 hrs followed by compound-wash out measured after 6 days by liquid scintillation counting; assay type: functional, organism-based; conditions: Human immunodeficiency virus 1, 98USMSC5016 clade C
CCRF-CEM [13] = experiment: Drug metabolism in human CCRF-CEM cells assessed as compound hydrolysis at 50 uM after 1 hr by HPLC analysis
[14] = system: Human immunodeficiency virus 1; experiment: Antiviral activity against HIV1 by cell-based assay; assay type: functional, organism-based

Compound	EC50 [2] [µM]	EC50 [3] [µM]	EC50 (HeLa) [µM]	further results
CCSCCCCCCCCCCCC(=O)O				EC50 [1]: 9.4 µM
CCCCCCCCCCCCCC(=O)OC[C@@H]1O[C@H](n2ccc(N)nc2=O)CS1	0.2	0.5	> 228	IC50 [5]: 5.09 µM; IC90 [5]: > 6.83 µM; Drug uptake (CCRF-CEM [6]): Active; Drug metabolism (CCRF-CEM [7]): Active; IC50 [8]: 0.0028 µM; IC90 [8]: 0.0311 µM; IC50 [9]: 0.0433 µM; IC90 [9]: 0.253 µM; IC50 [10]: 0.0042 µM; IC90 [10]: 0.015 µM; CC50 [11]: > 6.83 µM; IC50 [12]: 0.0019 µM; IC90 [12]: 0.0275 µM; Drug metabolism (CCRF-CEM [13]): Active
[N-]=[N+]=NCCCCCCCCCCCC(=O)OC[C@@H]1O[C@H](n2ccc(N)nc2=O)CS1	0.7	0.9	> 221	
CCSCCCCCCCCCCCC(=O)OC[C@@H]1O[C@H](n2ccc(N)nc2=O)CS1	0.2	2.3	> 212	
Nc1ccn([C@@H]2CS[C@H](CO)O2)c(=O)n1 [LAMIVUDINE]			> 437	CC50 [11]: > 13.1 µM; EC50 [14]: 80.3 µM

Continued, in another order:

EC50 [2] [µM]	EC50 [3] [µM]	Compound	EC50 (HeLa) [µM]	further results
135	> 154	CCCCCCCCCCCCCC(=O)Nc1ccn([C@@H]2CS[C@H](COC(=O)CCCCCCCCCCCCC)O2)c(=O)n1	> 154	
72.6	148	[N-]=[N+]=NCCCCCCCCCCCC(=O)Nc1ccn([C@@H]2CS[C@H](COC(=O)CCCCCCCCCCCN=[N+]=[N-])O2)c(=O)n1	> 148	
0.7	10.9	CCCCCCCCCCCCCC(=O)Nc1ccn([C@@H]2CS[C@H](CO)O2)c(=O)n1	> 228	Ratio EC50 [4]: 115
3.8	29.4	[N-]=[N+]=NCCCCCCCCCCCC(=O)Nc1ccn([C@@H]2CS[C@H](CO)O2)c(=O)n1	> 221	
0.4	5.3	CCSCCCCCCCCCCCC(=O)Nc1ccn([C@@H]2CS[C@H](CO)O2)c(=O)n1	> 212	
